Converted amounts (≈) assume the structure as drawn. Where two headings read alike, the source gives them in different places. Blank lines part the entries; values can stand above or below the compound they belong to.
Columns and labels:
[1] = cited from earlier work
[2] = cited from earlier work; remark: listed apart in the source
[3] = tested on: cytochrome P450 (CYP) 3A4; conditions: in vitro study; cited from earlier work
[4] = cited from earlier work; remark: listed apart in the source
[5] = healthy subjects; cited from earlier work
[6] = once-daily administration; cited from earlier work
[7] = Steady-state pharmacokinetics of lazertinib with; format: in vivo, human; conditions: for CD15, arithmetic mean: 240 mg once daily; for DNAUCss, arithmetic mean / DNCmax,ss, arithmetic mean / DNCD15, arithmetic mean: 40–320 mg once daily; for DNAUCss, arithmetic mean / DNCmax,ss, arithmetic mean: steady state
In short: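 NSCLC patients dosed once daily, fasting, in 21-day cycles. AUCss and Cmax,ss came from non-compartmental analysis using actual sampling times over the dosing interval after the 22nd dose (cycle 2 day 1). CD15 is the trough before the 15th dose. Groups were compared using dose-normalized values within the dose-proportional range, plus raw values at 240 mg. Analysis was ANOVA on log-transformed values with group as fixed effect; geometric mean ratios with 90% CI.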

[8] = co-administered with ranitidine (an H2RA)
[9] = co-administered with omeprazole or ranitidine

Structure (SMILES): Cc1ccc(C(=O)Nc2ccc(CN3CCN(C)CC3)c(C(F)(F)F)c2)cc1C#Cc1cnc2cccnn12 [ponatinib]
Effect of lansoprazole on exposure [1]: did not have a clinically significant effect

Structure (SMILES): COc1cc2ncnc(Nc3ccc(F)c(Cl)c3)c2cc1OCCCN1CCOCC1 [gefitinib]
AUC decreased to [1, 8]: 45%
Cmax decreased to [1, 8]: 70%

Structure (SMILES): C#Cc1cccc(Nc2ncnc3cc(OCCOC)c(OCCOC)cc23)c1 [erlotinib]
AUC decreased by [1, 9]: 30–45%
Cmax decreased by [1, 9]: 50–60%

Structure (SMILES): O=C(c1ccc(F)c(F)c1Nc1ccc(I)cc1F)N1CC(O)([C@@H]2CCCCN2)C1 [cobimetinib]
Fold less solubility ([2]; pH 6.4 compared to pH 1.9): 100 fold
Effect of rabeprazole on exposure ([1]; fed and fasted conditions): did not result in a statistically significant effect

Structure (SMILES): COC(=O)c1ccc2c(c1)NC(=O)/C2=C(\Nc1ccc(N(C)C(=O)CN2CCN(C)CC2)cc1)c1ccccc1 [nintedanib]
pH-dependent solubility profile [2]: increased solubility at acidic pH < 3
Effect of PPI or H2RA on exposure [1]: neither PPI nor H2RA affected

Reduction of exposure by ARAs at the steady state ([7]; ARA group versus non-ARA group): approximately 10%
Effect of co-administered ARAs on the steady state pharmacokinetics ([7]; ARA group versus non-ARA group, all p values > 0.05): did not significantly affect
CD15, arithmetic mean ([7]; ARA group, trough day 15 of cycle 1, n=10): 159.01 (62.4%) ng/mL
DNAUCss, arithmetic mean ([7]; ARA group, n=19): 25.51 (59.9%) h·ng/mL/mg
DNCmax,ss, arithmetic mean ([7]; ARA group, n=19): 1.97 (50.1%) ng/mL/mg
DNCD15, arithmetic mean ([7]; ARA group, trough day 15 of cycle 1, n=23): 0.66 (62.1%) ng/mL/mg
CD15, arithmetic mean ([7]; Non-ARA group, trough day 15 of cycle 1, n=115): 175.70 (59.4%) ng/mL
DNAUCss, arithmetic mean ([7]; Non-ARA group, n=105): 27.61 (42.9%) h·ng/mL/mg
DNCmax,ss, arithmetic mean ([7]; Non-ARA group, n=105): 2.14 (44.3%) ng/mL/mg
DNCD15, arithmetic mean ([7]; Non-ARA group, trough day 15 of cycle 1, n=203): 0.72 (63.4%) ng/mL/mg
Structure (SMILES): C=CC(=O)Nc1cc(Nc2nccc(-n3cc(CN(C)C)c(-c4ccccc4)n3)n2)c(OC)cc1N1CCOCC1 [lazertinib, Lazertinib]
Metabolizing enzyme [3]: predominantly metabolized by cytochrome P450 (CYP) 3A4
Solubility in aqueous media ([4]; between pH 5.0 and 6.0): solubility decreasing
Solubility in aqueous media ([4]; pH 1.2–4.0): soluble
Solubility in aqueous media ([4]; pH 7.0–8.0): practically insoluble
Effect of a high-fat meal on the pharmacokinetics [5]: did not significantly affect
Time to reach steady state [6]: ≤ 15 days

Structure (SMILES): C[C@@H](Oc1cc(-c2cnn(C3CCNCC3)c2)cnc1N)c1c(Cl)ccc(F)c1Cl [crizotinib]
Solubility ([2]; pH 1.6): > 10000 µg/mL
Solubility ([2]; pH 7.7): 100 µg/mL (≈ 0.222 mM)
Effect of esomeprazole on pharmacokinetics [1]: no clinically significant effect
